Reference: ChEMBL document CHEMBL1125894, “Dual-action cephalosporins: cephalosporin 3'-quaternary ammonium quinolones” (1991)
Converted amounts (≈) assume the structure as drawn. “And” between values parts separate entries of the source, which are not always exact repeats. Equal values may be shown once.

What was measured:
Type in all cases: functional
[1] = tested on: Citrobacter freundii; test: In vitro antibacterial activity against Citrobacter freundii BS 16
Procedure, shortened: (§1)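 Serial 2-fold dilutions in the NCCLS broth microdilution method for aerobic nonfastidious organisms, with an 18-h incubation. The value is reported as the minimum inhibitory concentration (MIC).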

[2] = tested on: Escherichia coli; test: In vivo activity in murine against Escherichia coli 257 infection after sc administration.
Procedure, shortened: (§2)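 Mouse protection test in CD1 Swiss albino mice (18–20 g). Mice were infected intraperitoneally with 0.5 mL of a diluted bacterial suspension, then treated within 5 min with one 1.0 mL subcutaneous dose at the dorsal base of the neck. Doses ranged from 0.05 to 250 mg/kg, with six mice per group. ED50 was calculated by the Reed–Muench method.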

[3] = tested on: Enterobacter cloacae; test: In vitro antibacterial activity against Enterobacter cloacae 5699; procedure, shortened: as §1
[4] = tested on: Escherichia coli; test: In vitro antibacterial activity against Escherichia coli 257; procedure, shortened: as §1
[5] = tested on: Enterobacter cloacae; test: In vivo activity in murine against Enterobacter cloacae 5699 infection after sc administration.; procedure, shortened: as §2
[6] = tested on: Klebsiella pneumoniae; test: In vitro antibacterial activity against Klebsiella pneumoniae A; procedure, shortened: as §1
[7] = tested on: Klebsiella pneumoniae; test: In vivo activity in murine against Klebsiella pneumoniae A infection after sc administration.; procedure, shortened: as §2
[8] = tested on: Pseudomonas aeruginosa; test: In vivo activity in murine against Pseudomonas aeruginosa 5712 infection after sc administration.
Procedure, shortened: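 Mouse protection test in CD1 Swiss albino mice (18–20 g) infected intraperitoneally with 0.5 mL of diluted P. aeruginosa suspension. Mice received 1.0 mL subcutaneously at the neck base within 5 min of infection and a second treatment 3 h after infection. Doses ranged from 0.05 to 250 mg/kg, with six mice per group. ED50 was calculated by the Reed–Muench method.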

[9] = tested on: Pseudomonas aeruginosa; test: In vitro antibacterial activity against Pseudomonas aeruginosa 5712; procedure, shortened: as §1
[10] = tested on: Staphylococcus aureus; test: In vitro antibacterial activity against Staphylococcus aureus 95(MR)
Procedure, shortened: (§3)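 Staphylococci were tested by the standard agar dilution procedure using serial 2-fold dilutions of agent. The value is reported as the MIC.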

[11] = tested on: Staphylococcus aureus; test: In vitro antibacterial activity against Staphylococcus aureus Smith(MS); procedure, shortened: as §3
[12] = tested on: Serratia marcescens; test: In vivo activity in murine against Serratia marcescens SM infection after sc administration.; procedure, shortened: as §2
[13] = tested on: Serratia marcescens; test: In vitro antibacterial activity against Serratia marcescens SM; procedure, shortened: as §1
[14] = tested on: Streptococcus pyogenes; test: In vivo activity in murine against Streptococcus pyogenes 4 infection after sc administration.; procedure, shortened: as §2
[15] = tested on: Streptococcus pneumoniae; test: In vivo activity in murine against Streptococcus pneumoniae 6301 infection after sc administration.; procedure, shortened: as §2
[16] = tested on: Streptococcus pneumoniae; test: In vitro antibacterial activity against Streptococcus pneumoniae 6301
Procedure, shortened: (§4)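 Broth macrodilution with serial 2-fold dilutions in cation-supplemented Mueller-Hinton broth containing 10% goat serum. The value is reported as the MIC.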

[17] = tested on: Staphylococcus aureus; test: In vivo activity in murine against Staphylococcus aureus 753(MR) infection after sc administration.; procedure, shortened: as §2
[18] = tested on: Staphylococcus aureus; test: In vivo activity in murine against Staphylococcus aureus Smith (MS) infection after sc administration.; procedure, shortened: as §2
[19] = tested on: Streptococcus pyogenes; test: In vitro antibacterial activity against Streptococcus pyogenes 4; procedure, shortened: as §4
[20] = tested on: Enterobacter cloacae; test: In vitro antibacterial activity against Enterobacter cloacae P99; procedure, shortened: as §1
[21] = tested on: Citrobacter freundii; test: In vivo activity in murine against Citrobacter freundii BS#16 infection after sc administration.
Procedure, shortened: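 CD1 Swiss albino mice (18–20 g) infected intraperitoneally with 0.5 mL diluted bacterial culture suspension. Single subcutaneous treatment within 5 min, 1.0 mL at dorsal base of neck, serial dilutions spanning 0.05–250 mg/kg. Six mice per treatment and control group. ED50 (50% protective dose) derived by Reed and Muench method.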

CN1CCN(c2c(F)cc3c(=O)c(C(=O)O)cn(CCF)c3c2F)CC1 [FLEROXACIN]
MIC [1]: 0.25 µg/mL (≈ 0.677 µM)
ED50 [2]: 0.26 mg/kg
ED50 ([2]; Escherichia coli, sc, read-out: ED50): 0.25 mg/kg
MIC [3]: 0.063 µg/mL (≈ 0.171 µM)
MIC [4]: 0.031 µg/mL (≈ 0.0839 µM)
ED50 [5]: < 2 mg/kg
MIC [6]: 0.031 µg/mL (≈ 0.0839 µM)
ED50 [7]: 0.3 mg/kg
ED50 [8]: 14 mg/kg and 31 mg/kg
MIC [9]: 4 µg/mL (≈ 10.8 µM)
MIC [10]: 0.25 µg/mL (≈ 0.677 µM)
MIC [11]: 0.25 µg/mL (≈ 0.677 µM)
ED50 [12]: < 2 mg/kg
MIC [13]: 0.25 µg/mL (≈ 0.677 µM)
ED50 [14]: > 250 mg/kg
ED50 [15]: > 250 mg/kg
MIC [16]: 8 µg/mL (≈ 21.7 µM)
ED50 [17]: 2.8 mg/kg
ED50 [18]: 0.65 mg/kg
MIC [19]: 4 µg/mL (≈ 10.8 µM)
MIC [20]: 0.031 µg/mL (≈ 0.0839 µM)
ED50 [21]: 2 mg/kg
